Assay results reported in the EternaBench riboswitch data.

Tested on: MS2 coat protein
Assay: apparent Kd, MS2 coat protein; higher = weaker binding; RNA-MaP array; theophylline 2 mM where present
In short: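 Stalled E. coli RNA polymerase transcribed each design on Illumina sequencing-chip clusters. The clusters were titrated with SNAP-549-labelled MS2 coat protein, starting at 0.7 or 1.5 nM and doubling up to 3 µM, first without ligand and then with constant ligand, in 100 mM Tris-HCl pH 7.5, 80 mM KCl, 4 mM MgCl2, BSA, DTT, yeast tRNA and Tween-20. Green signal was normalised to red-channel RNA signal and to the control-cluster median Fmax. The apparent Kd is the median of filtered binding-curve fits made for each cluster.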

[1] = designed as: ON switch for theophylline, no ligand
[2] = ligand present: theophylline, designed as: ON switch for theophylline
[3] = designed as: OFF switch for theophylline, no ligand
[4] = ligand present: theophylline, designed as: OFF switch for theophylline

GGUGAUCCGUGCUGCCGGAUCAUCGGUGAUACCAGCAUCGAAAGAUGCCCUUGGCAGCACCAACAUGAGGAUCACCCAUGUAAUA
apparent Kd [1]: 206 nM | apparent Kd [2]: 73.4 nM

GGGUGCGGGAUAGAUACCAGUGCCUUAAAAUAGGCACAUGAGGAUCACCCAUGUACCGGGCGCCCUUGGCAGCUAGUACCAUCCA
apparent Kd [1]: 127 nM | apparent Kd [2]: 181 nM

AAUAACAUGAGGAUCACCCAUGUAAAAGAUACCAGAUGCAUGAUGAUCCCUUGGCAGCUUAAAACGCGAUUGGAAACAAUCGCGA
apparent Kd [1]: 31.2 nM | apparent Kd [2]: 126 nM

GCACCAGGUACGGAUACCAGCUGCCAGAGAUACAUGAGGAUCACCCAUGUGACCUGAUUUAGCCCUUGGCAGCUGUACCUGGUGC
apparent Kd [1]: 466 nM | apparent Kd [2]: 35.7 nM

UGUUUGGUGCGCGAGUGUUGGAUAAUUGAUACCAGUGUAGAUGUGCGCCCUUGGCAGCGAAUCCUAACAUGAGGAUCACCCAUGU
apparent Kd [1]: 43.8 nM | apparent Kd [2]: 57.1 nM

UCGUGUGUUUCGGAUACCAGUGAAAUCGAUACAUGAGGAUCACCCAUGUGAGAGGAUGUACACCCUUGGCAGCUGUCUGUAUCUG
apparent Kd [1]: 13.1 nM | apparent Kd [2]: 13.7 nM

ACGACAUGAGGAUCACCCAUGUAAGGUGAUACCAGACGAAGUAAUGUCCCUUGGCAGCACACGCAUAGUUGCGAUUAUUGUACGA
apparent Kd [1]: 533 nM | apparent Kd [2]: 137 nM

CCUGCGUUUCUUUUCUUUCGCAGGAAUGAUACCAGUAGGGAAACCUACCCUUGGCAGCAUGGGACAUGAGGAUCACCCAUGUUUU
apparent Kd [1]: 166 nM | apparent Kd [2]: 33.4 nM

CUCUGAGUGAGUAAUCACUCAGAGGCGGAUACCAGCGAGGUCCAUCGCCCUUGGCAGCCGAACAUGAGGAUCACCCAUGUCGGUA
apparent Kd [1]: 10.7 nM | apparent Kd [2]: 14.6 nM

UUAAUGGAGCUUUAAUUUACGAUUUCUGAUACCAGUGUUUCAUUUCACCCUUGGCAGCAGUGACAUGAGGAUCACCCAUGUAAUA
apparent Kd [1]: 25.4 nM | apparent Kd [2]: 23.5 nM

CGUGUCGUAACUGAUACCAGUGUACUGACAUGAGGAUCACCCAUGUUGGGUUUUGUUGUACACCCUUGGCAGCAGAAUCGAUACG
apparent Kd [3]: 76.9 nM | apparent Kd [4]: 119 nM

AUAAGUAAUGUUUCGUGUAUUAUUACAGAUACCAGACUAUCCUAUGUCCCUUGGCAGCUGGAUUACAUGAGGAUCACCCAUGUUG
apparent Kd [3]: 16.4 nM | apparent Kd [4]: 24.9 nM

AAAUAAAUAACUGAUACCAGUCGGACAACAUGAGGAUCACCCAUGUUCACCCAUGUUGAGGACCCUUGGCAGCAGAAAUAUAAAA
apparent Kd [3]: 92.3 nM | apparent Kd [4]: 185 nM

AUCGUACCUGAGGAUACCAGCAUGUGAUCAUAACAUGAGGAUCACCCAUGUAAUCAGUGAUGCCCUUGGCAGCUUGAUCGGUACA
apparent Kd [1]: 80.1 nM | apparent Kd [2]: 24.9 nM

UCGUGGUCCGCAAGGACCGGGAGUUGCGAUACCAGCACGGUAACGUGCCCUUGGCAGCGCACAUGAGGAUCACCCAUGUGGUGUU
apparent Kd [3]: 229 nM | apparent Kd [4]: 514 nM

GAGGUCCUGAGAGAUACCAGUGAGGCCACAUGAGGAUCACCCAUGUCCCUCACUCCGGCCCACCCUUGGCAGCUCGGAAGGUAAA
apparent Kd [3]: 18.1 nM | apparent Kd [4]: 119 nM

UGAUCCUGCAGGGAUACCAGCGCCGCUUGAUAACUGUGCACAUGAGGAUCACCCAUGUAGCGCCCUUGGCAGCCCAGCUAGAGGG
apparent Kd [1]: 25.4 nM | apparent Kd [2]: 23 nM

ACAUGAGGAUCACCCAUGUUCCUCGCCGAUACCAGUGAAGAAGUACGCCCUUGGCAGCGGAAAGAGUAUUUUGGAGAUGAGGUAC
apparent Kd [3]: 80 nM | apparent Kd [4]: 88.8 nM

GCAUGUGGAGUCUUACUAGAGAGGACAGAUACCAGUAAGAUGUGAUACCCUUGGCAGCUGCGAUUUACAUGAGGAUCACCCAUGU
apparent Kd [3]: 21.5 nM | apparent Kd [4]: 24.2 nM

GAUGAACUAUUUGAUACCAGACAACAUGAGGAUCACCCAUGUGCGCGUCGUCCUCUGCCUGUCCCUUGGCAGCGGAUAGUUUAUC
apparent Kd [3]: 59.5 nM | apparent Kd [4]: 89.9 nM

CUGCCAUGCAGAGAUACCAGUGCGCUCAGCACAUGAGGAUCACCCAUGUCGGCUGCCGAUCACCCUUGGCAGCUCUGCAUGGCAG
apparent Kd [1]: 11.4 nM | apparent Kd [2]: 9.11 nM

GAUGAUAUUGCAGAUACCAGACACAUGAGGAUCACCCAUGUCUCUGAGAUGAAGGAUCGUGUCCCUUGGCAGCUGCGAUAUCAUC
apparent Kd [3]: 32.7 nM | apparent Kd [4]: 338 nM

GAGCUGAUGUAGAGAAUAAAUAUAAGAGAUACCAGUACAGAAAUGUACCCUUGGCAGCUCAACUUUACAUGAGGAUCACCCAUGU
apparent Kd [3]: 13.9 nM | apparent Kd [4]: 18.8 nM

AAUCUGUCGGGUGAUACCAGCCUCGGCGCAUCUCACGCUGAACAUGAGGAUCACCCAUGUGGCCCUUGGCAGCACAUGACAAAUC
apparent Kd [1]: 572 nM | apparent Kd [2]: 55.1 nM

ACGAUGCGACAUGAGGAUCACCCAUGUGAUACCAGCCUGGAAACAGGCCCUUGGCAGCACAAAUACUCCAGAAACGCAUCGAAUA
apparent Kd [3]: 267 nM | apparent Kd [4]: 439 nM

ACAUGAGGAUCACCCAUGUCACGGCACGAUACCAGCUGAUCCGGUGGCCCUUGGCAGCGUGACGUUUGGUCCCGCGGAUGACACG
apparent Kd [1]: 134 nM | apparent Kd [2]: 43 nM
